Data: ChEMBL document CHEMBL1132112, “Novel modifications in the alkenyldiarylmethane (ADAM) series of non-nucleoside reverse transcriptase inhibitors” (J Med Chem, 1999)

Tests used:
[1] = system: CCRF-CEM; test: Concentration inhibiting 50% of mock-infected CEM cells.; format: functional; conditions: Homo sapiens
Summary of the method: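 Uninfected (mock-infected) CEM-SS cultures exposed to drug. Viability by XTT, expressed as percent of drug-free control. CC50 is the concentration causing 50% cell death. Triplicates on each plate, two sister plates averaged.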

[2] = target: T1, Human immunodeficiency virus type 1 reverse transcriptase (Human immunodeficiency virus 1, UniProt Q72547); test: Inhibition of HIV-1 Reverse transcriptase using poly-(rc)-oligo(dg) as the template primer.
Summary of the method: (§1)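 Purified p66/51 HIV-1 reverse transcriptase. Inhibition read as incorporation of [32P]-TTP into poly(rA)·oligo(dT) or of [32P]GTP into poly(rC)·oligo(dG) homopolymer template-primer.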

[3] = system: CEM-SS; test: 50% inhibitory concentration for cytopathicity of HIV-1 RF in CEM-SS cells; NA=Not active (EC50 uM); format: functional, cell-based, Homo sapiens
Summary of the method: (§2)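 CEM-SS cells infected with HIV-1 RF; drug-induced protection from viral cytopathic effect read by XTT, as percent of uninfected drug-free control. EC50 is the concentration giving 50% protection. Triplicate wells on each plate, two sister plates; the plate EC50s (each a triplicate average) were averaged. XTT results were confirmed by supernatant RT and p24 levels. NA means no inhibition up to the concentration cytotoxic to uninfected cells.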

[4] = target: T1, Human immunodeficiency virus type 1 reverse transcriptase; test: Inhibition of HIV-1 Reverse transcriptase using poly-(ra)-oligo(dt) as the template primer.; conditions: read-out: IC50; summary of the method: as §1
[5] = Therapeutic index was determined for the compound as CC50/EC50; conditions: read-out: TI
Summary of the method: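 Ratio of CC50 (XTT viability, uninfected CEM-SS) to EC50 (XTT protection from HIV-1 RF cytopathicity in CEM-SS). Both values come from triplicates on each plate, two sister plates averaged. NA means no antiviral inhibition up to the cytotoxic concentration.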

[6] = system: CEM-SS; test: 50% inhibitory concentration for cytopathicity of HIV-1 RF in CEM-SS cells.; format: functional, cell-based; conditions: Homo sapiens; summary of the method: as §2
[7] = system: CEM-SS; test: Fold resistance of HIV-1 RT containing the specified mutation 4X AZT in CEM-SS cells; S=Enhanced sensitivity; format: functional, cell-based; conditions: Homo sapiens
[8] = system: CEM-SS; test: Fold resistance of HIV-1 RT containing the specified mutation K101E in CEM-SS cells.; format: functional, Homo sapiens
[9] = system: CEM-SS; test: Fold resistance of HIV-1 RT containing the specified mutation V106A in CEM-SS cells.; format: functional, Homo sapiens
[10] = system: CEM-SS; test: Fold resistance of HIV-1 RT containing the specified mutation Y181C in CEM-SS cells.; format: functional, Homo sapiens
[11] = system: CEM-SS; test: Fold resistance of HIV-1 RT containing the specified mutation V179D in CEM-SS cells.; format: functional, Homo sapiens
[12] = system: CEM-SS; test: Fold resistance of the specific mutation in RT to the compound; S=Enhanced sensitivity; format: functional, cell-based; conditions: Homo sapiens
[13] = system: CEM-SS; test: Fold resistance of HIV-1 RT containing the specified mutation Y188C in CEM-SS cells.; format: functional, Homo sapiens
[14] = system: CEM-SS; test: Fold resistance of HIV-1 RT containing the specified mutation K103N in CEM-SS cells; NC=No significant change in sensitivity; format: functional, cell-based; conditions: Homo sapiens
[15] = system: CEM-SS; test: Fold resistance of HIV-1 RT containing the specified mutation A98G in CEM-SS cells.; format: functional, Homo sapiens
[16] = system: CEM-SS; test: Inhibition of cytopathic effect of HIV-1 RT containing the specified mutation Y181C in CEM-SS cells.; format: functional, cell-based, Homo sapiens
[17] = system: CEM-SS; test: Inhibition of cytopathic effect of HIV-1 RT containing the specified mutation Y181C resistant to AZT in CEM-SS cells.; format: functional, cell-based, Homo sapiens
[18] = system: CEM-SS; test: Inhibition of cytopathic effect of HIV-1 RT containing the specified mutation L100I in CEM-SS cells.; format: functional, cell-based, Homo sapiens
[19] = system: CEM-SS; test: Inhibition of cytopathic effect of HIV-1 RT containing the specified mutation K103N in CEM-SS cells.; format: functional, cell-based, Homo sapiens
[20] = system: Human immunodeficiency virus 1; test: Inhibition of cytopathic effect of HIV-1 strain wild type enzyme NL4-3 in CEM-SS cells.; format: functional, organism-based; conditions: Human immunodeficiency virus 1, CEM-SS
[21] = system: CEM-SS; test: Fold resistance of HIV-1 RT containing the specified mutation V179D in CEM-SS cells; format: functional, Homo sapiens
Summary of the method: (§3)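 Fold resistance of mutant HIV-1 viruses whose RT carries the listed mutation(s), measured against a virus containing wild-type NL4-3 RT. Anti-HIV readout by CEM-SS cytopathic-effect protection.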

[22] = system: CEM-SS; test: Fold resistance of HIV-1 RT containing the specified mutation L74V in CEM-SS cells; S=Enhanced sensitivity; format: functional, cell-based; conditions: Homo sapiens; summary of the method: as §3
[23] = system: CEM-SS; test: Fold resistance of HIV-1 RT containing the specified mutation 4X resistant to AZT in CEM-SS cells; NC=No significant change in sensitivity; format: functional, cell-based; conditions: Homo sapiens; summary of the method: as §3
[24] = system: CEM-SS; test: Fold resistance of HIV-1 RT containing the specified mutation K103N in CEM-SS cells; format: functional, Homo sapiens; summary of the method: as §3
[25] = system: CEM-SS; test: Inhibition of cytopathic effect of HIV-1 RT containing the specified mutation V106A in CEM-SS cells.; format: functional, cell-based, Homo sapiens
[26] = system: CEM-SS; test: Fold resistance of HIV-1 RT containing the specified mutation L100I in CEM-SS cells; format: functional, Homo sapiens; summary of the method: as §3
[27] = system: CEM-SS; test: Inhibition of cytopathic effect of HIV-1 RT containing the specified mutation L74V in CEM-SS cells.; format: functional, cell-based, Homo sapiens
[28] = system: CEM-SS; test: Inhibition of cytopathic effect of HIV-1 RT containing the specified mutation V179D in CEM-SS cells.; format: functional, cell-based, Homo sapiens
[29] = system: CEM-SS; test: Fold resistance of HIV-1 RT containing the specified mutation Y188C in CEM-SS cells; format: functional, Homo sapiens; summary of the method: as §3
[30] = system: CEM-SS; test: Inhibition of cytopathic effect of HIV-1 RT containing the specified mutation V108I in CEM-SS cells.; format: functional, cell-based, Homo sapiens
[31] = system: CEM-SS; test: Inhibition of cytopathic effect of HIV-1 RT containing the specified mutation Y188C in CEM-SS cells.; format: functional, cell-based, Homo sapiens
[32] = system: CEM-SS; test: Fold resistance of HIV-1 RT containing the specified mutation V106A in CEM-SS cells; format: functional, Homo sapiens; summary of the method: as §3
[33] = system: CEM-SS; test: Fold resistance of HIV-1 RT containing the specified mutation Y181C resistant to AZT in CEM-SS cells; format: functional, Homo sapiens; summary of the method: as §3
[34] = system: CEM-SS; test: Fold resistance of HIV-1 RT containing the specified mutation A98G in CEM-SS cells; format: functional, Homo sapiens; summary of the method: as §3
[35] = system: CEM-SS; test: Fold resistance of HIV-1 RT containing the specified mutation V108I in CEM-SS cells; format: functional, Homo sapiens; summary of the method: as §3
[36] = system: CEM-SS; test: Inhibition of cytopathic effect of HIV-1 RT containing the specified mutation L100I resistant to AZT in CEM-SS cells.; format: functional, cell-based, Homo sapiens
[37] = system: CEM-SS; test: Fold resistance of HIV-1 RT containing the specified mutation L100I resistant to AZT in CEM-SS cells; format: functional, Homo sapiens; summary of the method: as §3
[38] = system: CEM-SS; test: Inhibition of cytopathic effect of HIV-1 RT containing the specified mutation K101E in CEM-SS cells.; format: functional, cell-based, Homo sapiens
[39] = system: CEM-SS; test: Fold resistance of HIV-1 RT containing the specified mutation Y181C in CEM-SS cells; format: functional, Homo sapiens; summary of the method: as §3
[40] = system: CEM-SS; test: Fold resistance of HIV-1 RT containing the specified mutation K101E in CEM-SS cells; NC=No significant change in sensitivity; format: functional, cell-based; conditions: Homo sapiens; summary of the method: as §3
[41] = system: CEM-SS; test: Inhibition of cytopathic effect of HIV-1 RT containing the specified mutation A98G in CEM-SS cells.; format: functional, cell-based, Homo sapiens
[42] = system: CEM-SS; test: Inhibition of cytopathic effect of HIV-1 RT containing the specified mutation 4X resistant to AZT in CEM-SS cells.; format: functional, cell-based; conditions: Homo sapiens

COC(=O)CC=C(c1cc(Cl)c(OC)c(C(=O)OC)c1)c1cc(Cl)c(OC)c(C(=O)OC)c1
CC50 [1]: 13.3 µM | IC50 [2]: 2.2 µM | EC50 [3]: Not Active | IC50 [4]: > 100 µM

COC(=O)CCCCC=C(c1cc(Cl)c(OC)c(C(=O)OC)c1)c1cc(Cl)c(OC)c(C(=O)OC)c1
selectivity ratio [5]: 101 | CC50 [1]: 152 µM | EC50 [6]: 1.5 µM | IC50 [2]: 0.47 µM | IC50 [4]: 3.35 µM

CCCCCC=C(c1cc(Br)c(OC)c(C(=O)OC)c1)c1cc(Br)c(OC)c(C(=O)OC)c1
Fold resistance [7]: Enhanced sensitivity | Fold resistance [8]: >8 | Fold resistance [9]: >8 | Fold resistance [10]: >8 | Fold resistance [11]: >8 | Fold resistance [12]: Enhanced sensitivity | Fold resistance [13]: >8 | Fold resistance [14]: No significant changed | Fold resistance [15]: 2

COC(=O)c1cc(C(=CCCCCN=[N+]=[N-])c2cc(Cl)c(OC)c(C(=O)OC)c2)cc(Cl)c1OC
CC50 [1]: 176 µM | EC50 [6]: 7.1 µM | IC50 [2]: 1.3 µM | IC50 [4]: 0.8 µM

COC(=O)CCC=C(c1cc(Cl)c(OC)c(C(=O)OC)c1)c1cc(Cl)c(OC)c(C(=O)OC)c1
selectivity ratio [5]: 6.1 | CC50 [1]: 29.4 µM | EC50 [6]: 4.8 µM | IC50 [2]: 7.2 µM | IC50 [4]: > 100 µM

COC(=O)c1cc(C(=CCCCCBr)c2cc(Cl)c(OC)c(C(=O)OC)c2)cc(Cl)c1OC
CC50 [1]: 98.7 µM | EC50 [6]: 2.8 µM | IC50 [2]: 11 µM | IC50 [4]: 1.9 µM

CCC1(CCCC=C(c2cc(Cl)c(OC)c(CO)c2)c2cc(Cl)c(OC)c(CO)c2)OCCO1
CC50 [1]: 16.9 µM | IC50 [2]: 3.2 µM | EC50 [3]: Not Active | IC50 [4]: 31.6 µM

CCCCCC=C(c1cc(F)c(OC)c(C(=O)OC)c1)c1cc(F)c(OC)c(C(=O)OC)c1
CC50 [1]: 13.4 µM | IC50 [2]: 10 µM | EC50 [3]: Not Active

COC(=O)CCCC=C(c1cc(Cl)c(OC)c(C(=O)OC)c1)c1cc(Cl)c(OC)c(C(=O)OC)c1
EC50 [16]: > 50 µM | CC50 [1]: 31.6 µM | EC50 [17]: > 50 µM | EC50 [18]: > 0.16 µM | EC50 [19]: > 50 µM | EC50 [20]: 1.78 µM

COC(=O)c1cc(C(=CCC2OCCO2)c2cc(Cl)c(OC)c(C(=O)OC)c2)cc(Cl)c1OC
selectivity ratio [5]: 4 | CC50 [1]: 26 µM | EC50 [6]: 6.5 µM | IC50 [2]: 3.2 µM | IC50 [4]: 20.5 µM

COC(=O)CCCC=C(c1cc(Br)c(OC)c(C(=O)OC)c1)c1cc(Br)c(OC)c(C(=O)OC)c1
Fold resistance [21]: 670 | Fold resistance [22]: Enhanced sensitivity | Fold resistance [23]: No significant changed | selectivity ratio [5]: 10000 | Fold resistance [24]: 7 | EC50 [16]: 6.13 µM | EC50 [25]: 9.51 µM | CC50 [1]: 13 µM | Fold resistance [26]: 4.3 | EC50 [17]: 3.5 µM | EC50 [27]: 0.019 µM | EC50 [6]: 0.0013 µM | EC50 [28]: 40.2 µM | IC50 [2]: 0.3 µM | Fold resistance [29]: 28.8 | EC50 [30]: 0.67 µM | EC50 [31]: 1.73 µM | EC50 [18]: 0.26 µM | Fold resistance [32]: 158.5 | Fold resistance [33]: 58.3 | EC50 [19]: 0.42 µM | Fold resistance [34]: 3.7 | Fold resistance [35]: 10 | EC50 [36]: 0.33 µM | Fold resistance [37]: 5.5 | EC50 [38]: 0.07 µM | Fold resistance [39]: 102 | Fold resistance [40]: No significant changed | EC50 [41]: 0.22 µM | IC50 [4]: 1 µM | EC50 [42]: 0.07 µM | EC50 [20]: 0.06 µM
